# Columns and labels:
# CDK2/Cyclin A2 [1] = target: T1, CDK2/Cyclin A2 (Homo sapiens, UniProt P24941); test: Inhibition of human CDK2/Cyclin A2 using PKTPKKAKKL as substrate by fluorescence assay; type: protein-complex assay
# [2] = Cytotoxicity against mouse GC-1 cells after 72 hrs by MTT assay; type: functional, cell-based; conditions: GC-1, 72 h
# In short: (§1)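 Cells kept in RPMI or DMEM with 10% FBS at 37 °C, 5% CO₂ and allowed to attach overnight; 72 h with increasing inhibitor concentrations; then 1 mg/mL MTT for 3 h, DMSO solubilisation, OD read at 540 nm. Testis lines had culture conditions adapted to them. Dose-response in triplicate, 9 concentrations between 0.02 and 100 μM, averaged.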
# [3] = Cytotoxicity against mouse TM4 cells after 72 hrs by MTT assay; type: functional, cell-based; conditions: TM4, 72 h; in short: as §1
# [4] = Cytotoxicity against mouse GC-2 cells after 72 hrs by MTT assay; type: functional, cell-based; conditions: GC-2, 72 h; in short: as §1
# CDK2/Cyclin A2 [5] = target: T1, CDK2/Cyclin A2; test: Inhibition of human CDK2/Cyclin A2 using PKTPKKAKKL as substrate by PK/LDH spectrophotometric analysis; type: protein-complex assay
# A673 [6] = test: Induction of apoptosis in human A673 cells assessed as caspase-3 activation after 24 hrs by luminescence assay; type: functional, cell-based; conditions: A673, 24 h
# In short: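 Caspase-3/7 activation measured with a Caspase-Glo 3/7 luminescent assay. Cells were plated as for the high-throughput viability assay and exposed for 24 h to serial dilutions. EC50 was obtained from the dose-response.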
# BT-549 = test: Cytotoxicity against human BT549 cells after 72 hrs by resazurin/resorufin-based fluorescence assay; type: functional, cell-based; conditions: BT-549, 72 h
# In short: (§2)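 CellTiter-Blue viability: 1200 cells per well seeded, incubated overnight at 37 °C, 5% CO₂; drugs serially diluted 2:3 in medium, four replicate wells per concentration plus four diluent-only control wells; 72 h exposure; resazurin reduction to resorufin read by fluorescence (579 nm ex/584 nm em). IC50 is the average of three data sets, each using nine concentrations between 0.004 μM and 12.5 μM.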
# [7] = Cytotoxicity against human RPMI18226 cells after 72 hrs by resazurin/resorufin-based fluorescence assay; type: functional, cell-based; conditions: RPMI18226, 72 h
# SW872 = test: Cytotoxicity against human SW872 cells after 72 hrs by resazurin/resorufin-based fluorescence assay; type: functional, cell-based; conditions: SW872, 72 h
# HOS-TE85 = test: Cytotoxicity against human MNNG-HOS cells after 72 hrs by resazurin/resorufin-based fluorescence assay; type: functional, cell-based; conditions: HOS-TE85, 72 h
# U-266 = test: Cytotoxicity against human U266 cells after 72 hrs by resazurin/resorufin-based fluorescence assay; type: functional, cell-based; conditions: U-266, 72 h
# [8] = Cytotoxicity against human NCI-H929 cells after 72 hrs by resazurin/resorufin-based fluorescence assay; type: functional, cell-based; conditions: NCI-H929, 72 h
# SK-UT-1 = test: Cytotoxicity against human SK-UT-1 cells after 72 hrs by resazurin/resorufin-based fluorescence assay; type: functional, cell-based; conditions: SK-UT-1, 72 h
# SK-ES1 = test: Cytotoxicity against human SK-ES-1 cells after 72 hrs by resazurin/resorufin-based fluorescence assay; type: functional, cell-based; conditions: SK-ES1, 72 h
# SK-BR-3 = test: Cytotoxicity against human SK-BR-3 cells after 72 hrs by resazurin/resorufin-based fluorescence assay; type: functional, cell-based; conditions: SK-BR-3, 72 h; in short: as §2
# MCF7 = test: Cytotoxicity against human MCF7 cells after 72 hrs by resazurin/resorufin-based fluorescence assay; type: functional, cell-based; conditions: MCF7, 72 h
# [9] = Cytotoxicity against human MDA-MB-436 cells after 72 hrs by resazurin/resorufin-based fluorescence assay; type: functional, cell-based; conditions: MDA-MB-436, 72 h
# MDA-MB-231 = test: Cytotoxicity against human MDA-MB-231 cells after 72 hrs by resazurin/resorufin-based fluorescence assay; type: functional, cell-based; conditions: MDA-MB-231, 72 h
# T47D = test: Cytotoxicity against human T47D cells after 72 hrs by resazurin/resorufin-based fluorescence assay; type: functional, cell-based
# A673 [10] = test: Cytotoxicity against human A673 cells after 72 hrs by resazurin/resorufin-based fluorescence assay; type: functional, cell-based; conditions: A673, 72 h
# MDA-MB-468 = test: Cytotoxicity against human MDA-MB-468 cells after 72 hrs by MTT assay; type: functional, cell-based; conditions: MDA-MB-468, 72 h; in short: as §1
smiles,measurement,setting,value
Nc1nc(Nc2ccc(S(N)(=O)=O)cc2)sc1C(=O)c1ccccc1,IC50,CDK2/Cyclin A2 [1],0.13 µM
same,IC50,[2],17 µM
same,IC50,[3],9.1 µM
same,IC50,[4],6.1 µM
CCNc1nc(N)c(C(=O)c2ccccc2)s1,IC50,CDK2/Cyclin A2 [5],17 µM
C=CCNc1nc(N)c(C(=O)C(C)(C)C)s1,IC50,CDK2/Cyclin A2 [5],> 100 µM
C=CCNc1nc(N)c(C(=O)c2ccc(Cl)s2)s1,IC50,CDK2/Cyclin A2 [5],12 µM
C=CCNc1nc(N)c(C(=O)c2ccccc2)s1,IC50,CDK2/Cyclin A2 [5],15 µM
Nc1nc(Nc2ccccc2)sc1C(=O)c1cccc([N+](=O)[O-])c1,IC50,CDK2/Cyclin A2 [5],2.2 µM
CC(=O)c1sc(Nc2ccccc2)nc1N,IC50,CDK2/Cyclin A2 [5],> 100 µM
COc1cccc2c1C(=O)c1c(O)c3c(c(O)c1C2=O)C[C@@](O)(C(=O)CO)C[C@@H]3O[C@H]1C[C@H](N)[C@H](O)[C@H](C)O1 [DOXORUBICIN],EC50,A673 [6],0.39 µM
same,IC50,BT-549,0.11 µM
same,IC50,[7],0.27 µM
same,IC50,SW872,0.14 µM
same,IC50,HOS-TE85,0.59 µM
same,IC50,U-266,0.67 µM
same,IC50,[8],0.065 µM
same,IC50,SK-UT-1,0.076 µM
same,IC50,SK-ES1,0.042 µM
same,IC50,SK-BR-3,0.09 µM
Nc1nc(Nc2ccc(S(N)(=O)=O)cc2)sc1C(=O)c1cccc(F)c1,IC50,CDK2/Cyclin A2 [1],0.05 µM
same,IC50,BT-549,> 10 µM
same,IC50,[7],6.8 µM
same,IC50,SW872,3.1 µM
same,IC50,MCF7,1.3 µM
same,IC50,HOS-TE85,2.2 µM
same,IC50,[9],1.3 µM
same,IC50,U-266,1.5 µM
same,IC50,[8],1 µM
same,IC50,MDA-MB-231,1.2 µM
same,IC50,SK-UT-1,1.6 µM
same,IC50,T47D,0.98 µM
same,IC50,SK-ES1,1.1 µM
same,IC50,A673 [10],0.45 µM
same,IC50,SK-BR-3,1.2 µM
same,IC50,[2],6.4 µM
same,IC50,[3],4.8 µM
same,IC50,[4],3.9 µM
same,IC50,MDA-MB-468,0.8 µM
CCCNc1nc(N)c(C(=O)c2ccccc2)s1,IC50,CDK2/Cyclin A2 [5],8.9 µM
C=CCNc1nc(N)c(C(=O)c2ccc([N+](=O)[O-])cc2)s1,IC50,CDK2/Cyclin A2 [5],41 µM
N#Cc1ccc(Nc2nc(N)c(C(=O)c3cccnc3)s2)cc1,IC50,CDK2/Cyclin A2 [5],2.8 µM
CC(C)(C)Nc1nc(N)c(C(=O)c2ccccc2)s1,IC50,CDK2/Cyclin A2 [5],> 100 µM
Nc1nc(Nc2ccccc2)sc1C(=O)c1ccccc1,IC50,CDK2/Cyclin A2 [1],0.93 µM
same,IC50,[2],11 µM
same,IC50,[3],12 µM
same,IC50,[4],11 µM
Nc1nc(Nc2ccccc2)sc1C(=O)c1ccc2ccccc2c1,IC50,CDK2/Cyclin A2 [5],> 100 µM
CNc1nc(N)c(C(=O)c2ccccc2)s1,IC50,CDK2/Cyclin A2 [5],95 µM
Nc1cccc(C(=O)c2sc(Nc3ccc(S(N)(=O)=O)cc3)nc2N)c1,IC50,CDK2/Cyclin A2 [1],0.07 µM
same,IC50,BT-549,> 10 µM
same,IC50,[7],> 10 µM
same,IC50,SW872,> 10 µM
same,IC50,MCF7,> 10 µM
same,IC50,HOS-TE85,> 10 µM
same,IC50,[9],> 10 µM
same,IC50,U-266,5.5 µM
same,IC50,[8],6.8 µM
same,IC50,MDA-MB-231,> 10 µM
same,IC50,SK-UT-1,> 10 µM
same,IC50,T47D,5.8 µM
same,IC50,SK-ES1,9.8 µM
same,IC50,A673 [10],8.8 µM
same,IC50,SK-BR-3,4.1 µM
NC(=O)c1ccc(Nc2nc(N)c(C(=O)c3cccnc3)s2)cc1,IC50,CDK2/Cyclin A2 [1],0.2 µM
C=CCNc1nc(N)c(C(=O)c2ccccn2)s1,IC50,CDK2/Cyclin A2 [5],33 µM
Nc1nc(Nc2ccc(S(N)(=O)=O)cc2)sc1C(=O)c1ccc([N+](=O)[O-])cc1,IC50,CDK2/Cyclin A2 [5],7.4 µM
Cc1ccccc1C(=O)c1sc(Nc2ccc(S(N)(=O)=O)cc2)nc1N,IC50,CDK2/Cyclin A2 [5],4.8 µM
Nc1nc(NC2CCCCC2)sc1C(=O)c1ccccc1,IC50,[2],9.2 µM
same,IC50,[3],9.3 µM
same,IC50,[4],8.2 µM
same,IC50,CDK2/Cyclin A2 [5],1.3 µM
Nc1nc(Nc2ccc(S(N)(=O)=O)cc2)sc1C(=O)c1cc(C(F)(F)F)cc(C(F)(F)F)c1,IC50,CDK2/Cyclin A2 [5],25 µM
COc1ccc(C(=O)c2sc(Nc3ccc(S(N)(=O)=O)cc3)nc2N)cc1,IC50,CDK2/Cyclin A2 [5],17 µM
Nc1nc(Nc2ccccc2)sc1C(=O)c1cccc(C(F)(F)F)c1,IC50,CDK2/Cyclin A2 [5],> 100 µM
C=CCNc1nc(N)c(C(=O)c2cccnc2)s1,IC50,CDK2/Cyclin A2 [5],3.1 µM
Nc1nc(NC2CCNCC2)sc1C(=O)c1cccnc1,IC50,CDK2/Cyclin A2 [5],43 µM
Nc1nc(Nc2ccccc2)sc1C(=O)c1cccnc1,IC50,CDK2/Cyclin A2 [1],0.65 µM
same,IC50,[2],5.9 µM
same,IC50,[3],5.5 µM
same,IC50,[4],9.5 µM
Nc1nc(Nc2ccccc2)sc1C(=O)c1cccc(F)c1,IC50,[2],3.6 µM
same,IC50,[3],5.1 µM
same,IC50,[4],4.1 µM
same,IC50,CDK2/Cyclin A2 [5],1.6 µM
CC(C)Nc1nc(N)c(C(=O)c2cccnc2)s1,IC50,CDK2/Cyclin A2 [1],0.52 µM
Nc1nc(Nc2ccc(C(F)(F)F)cc2)sc1C(=O)c1ccccc1,IC50,CDK2/Cyclin A2 [5],> 100 µM
C=CCNc1nc(N)c(C(=O)c2cccc([N+](=O)[O-])c2)s1,IC50,CDK2/Cyclin A2 [5],2.9 µM
